Article PMC2949545 (Environment international, 2010)
Several values for one entry are separate records, joined by “and”; a condition that tells them apart may be missing. Equal values may be shown once. Read-outs that look alike come from different tables or passages of the source.

Tests used:
LacI gene [1] = assay: BigBlue lacI mutant and mutation frequency analysis, female liver; type: in vivo, F344 BigBlue rats; settings: for Mutants per 10^6 plaques (mutant frequency): 4 weekly i.p. injections, sacrifice PND75; for Mutation Frequency (MF) ± SE (corrected) / Number of Mutations (corrected): after sequencing; for Number of Mutations (corrected): duplicates and non-mutants excluded
Method in brief: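 Female F344 BigBlue rats (lacI transgene), 4/group, got i.p. test compound, positive control or corn oil (5 ml/kg) weekly on PND 37, 44, 51, 58 and were killed on PND75. Genomic DNA from 50 mg central liver was lambda-packaged, infected into E. coli and plated in X-gal top agar overnight. Blue plaques were counted, with >100,000 pfu/animal. Mutant frequency = blue plaques/pfu, per 10^6 ± SE.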

LacI gene [2] = assay: LacI gene sequencing, type of mutations; type: in vivo, F344 BigBlue rats; settings: female liver; for Deletions, distinct mutations / Insertions, distinct mutations / Transitions, distinct mutations / Transversions, distinct mutations: number; for frameshift mutations (deletions and insertions), % of all mutations: solvent controls 18%
[3] = Body weight gain during the study period; type: in vivo, F344 BigBlue rats; settings: for reduction of weight gain during the treatment period: versus control
F344 BigBlue rats [4] = assay: Organ weights normalized to body weight; type: in vivo
Method in brief: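 Rats of both genders, 4/group, were given 4 weekly i.p. doses in corn oil and killed on PND75 by CO2 then cervical dislocation. Liver and other organs were excised and weighed, and weights were expressed as g per 100 g body weight. ANOVA used treatment, gender and their interaction.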

F344 BigBlue rats [5] = assay: Histological analysis of spleen, lung and liver; type: in vivo; settings: animal 1 – 4
Method in brief: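 In both genders, frozen tissue sampled at PND75 sacrifice (4 weekly i.p. doses, 4 rats/group) was cut into four-micron sections. Sections were stained with hematoxylin/eosin and examined by light microscopy for histological anomalies in each animal.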

liver mRNA = assay: Gene expression analysis of female liver RNA; type: in vivo, F344 BigBlue rats; settings: for number of unique genes significantly changed: p < 0.0001 and fold change > 5 versus corn oil control, pooled RNA
F344 BigBlue rats [6] = settings: Male; animal 1 – 4; previously reported; ref Lehmann et al. 2007; Maddox et al. 2008; cited from earlier work
LacI = settings: ref Lehmann et al. 2007, cited from earlier work; for frameshift mutations, % of mutations: male livers, control 19%
[7] = ref Li et al. 1997; cited from earlier work
[8] = ref Espandiari et al. 2004; cited from earlier work
[9] = versus corn oil control, up-regulated

For `Cc1ccc2cc3c(ccc4ccccc43)c3c2c1CC3` [3-MC, 3-Methylcholanthrene, reference compound], the “significance of the increase in mutation frequency compared to control” value (LacI gene [1]) was “failed marginally to reach statistical significance”, the “Mutants per 10^6 plaques (mutant frequency)” value (LacI gene [1]) was 48.4 per 10^6 plaques and the “Mutation Frequency (MF) ± SE (corrected)” value (LacI gene [1]) was 43.5 per 10^6 pfu and 43.5 ± 14.8 per 10^6 pfu. The “Number of Mutations (corrected)” value (LacI gene [1]) was 28, the “Deletions, % of total” value (LacI gene [2]) was 18% and the “Insertions, % of total” value (LacI gene [2]) was 14%. The “Total Mutations” value (LacI gene [2]) was 28, the “Transitions, % of total” value (LacI gene [2]) was 32% and the “Transversions, % of total” value (LacI gene [2]) was 36%. The “frameshift mutations (deletions and insertions) observed, number” value (LacI gene [2]; expected 5 from solvent control proportions) was 9, the “Deletions, distinct mutations” value (LacI gene [2]) was 5 and the “Insertions, distinct mutations” value (LacI gene [2]) was 4. For the same compound, the “Transitions, distinct mutations” value (LacI gene [2]) was 9, the “Transversions, distinct mutations” value (LacI gene [2]) was 10 and the “frameshift mutations (deletions and insertions), % of all mutations” value (LacI gene [2]) was 32%. The “Weight Gain (average ± StDev)” value ([3]; Female, control 80.7 ± 7.42) was 61.8 ± 7.78 ^# gram, the “Weight Gain (average ± StDev)” value ([3]; Male, control 159.7 ± 7.63) was 90.4 ± 25.6 gram and the “reduction of weight gain during the treatment period” value ([3]; females) was 23%. For the same compound, the “reduction of weight gain during the treatment period” value ([3]; males) was 43%, the “increase in liver mass compared to corn oil controls” value (F344 BigBlue rats [4]; female rats) was “over 30%” and the “increase in lung mass compared to corn oil controls” value (F344 BigBlue rats [4]; female rats) was “over 30%”. The “increase in spleen mass compared to corn oil controls” value (F344 BigBlue rats [4]; female rats) was “over 30%”, the “liver weight relative to body weight compared to corn oil treated rats” value (F344 BigBlue rats [4]; female rats) was “nearly doubled in weight per grams of body weight” and the relative lung weight (F344 BigBlue rats [4]; female rats) was “more than doubling of the relative lung weight”. For the same compound, the “spleen, thymus and adrenal gland weights relative to controls” value (F344 BigBlue rats [4]; females) was “increased spleen weights and decreased the thymus and adrenal gland weights”, the “Organ Pathology, LIVER” value (F344 BigBlue rats [5]; Female) was “only scattered foci of necrosis, prominent Kupffer cells and focal perilobular lymphocytes in two of the four animals” and the “Organ Pathology, LUNG” value (F344 BigBlue rats [5]; Female) was 1: Bronchopneumonia with what looks like early ARDS. Pulmonary edema 2: Bronchopneumonia with what looks like early ARDS more so than #1. Pulmonary edema. 3: Focal acute inflammation with increased intra-alveolar macrophages 4: No abnormality. For the same compound, the “Organ Pathology, SPLEEN” value (F344 BigBlue rats [5]; Female) was “No abnormality”, the “Organ Pathology, SPLEEN” value (F344 BigBlue rats [5]; Male) was “No abnormality” and the “number of unique genes significantly changed” value (liver mRNA) was “Seventyfive”. The “calca (calcitonin/calcitonin-related polypeptide a) expression” value (liver mRNA; versus corn oil control) was “up regulated”, the “csda (cold shock domain protein A) expression” value (liver mRNA; versus corn oil control) was “up regulated” and the “trib3 (tribbles homolog 3) expression” value (liver mRNA; versus corn oil control) was “up regulated”. The “CYP1A2 gene expression increase” value (liver mRNA; versus corn oil control, up) was 58 fold, the “UGT1A2 gene expression increase” value (liver mRNA; versus corn oil control, up) was 13 fold and the “akr7a3 (aldo-keto reductases 7a3) expression change” value (liver mRNA; versus corn oil control, up) was 16 fold. The “bcl10 (B-cell CLL/lymphoma 10) expression change” value (liver mRNA; versus corn oil control, up) was 16.3 fold, the “ephx1 (epoxide hydrolase 1) expression change” value (liver mRNA; versus corn oil control, up) was 9.9 fold and the “gdnf (glial cell derived neurotrophic factor) expression change” value (liver mRNA; versus corn oil control, up) was 6.0 fold. For the same compound, the “glrx1 (glutaredoxin 1) expression change” value (liver mRNA; versus corn oil control, up) was 10.2 fold, the “hmox1 (heme oxygenase 1) expression change” value (liver mRNA; versus corn oil control, up) was 16.3 fold and the “mgst2 (microsomal glutathione S-transferase 2) expression change” value (liver mRNA; versus corn oil control, up) was 7.9 fold. The “ptgs1 (prostaglandin-endoperoxide synthase 1) expression change” value (liver mRNA; versus corn oil control, up) was 27.8 fold, the smarcb1 expression change (liver mRNA; versus corn oil control, up) was 8.5 fold and the “Organ Pathology, LIVER” value (F344 BigBlue rats [6]) was “centrilobular necrosis, in some cases severe, was the dominat finding”. The “Organ Pathology, LUNG” value (F344 BigBlue rats [6]) was 1: No abnormality 2 + 3: Focal perivascular lymphocytes. 4: Focal perivascular lymphocytes with increased intra-alveolar macrophages, the “frameshift mutations, % of mutations” value (LacI) was 27% and the “increase in mutation frequency” value (LacI; male rodents, liver) was “about 5 fold”. For the same compound, the “persistence in the liver” value [7] was 2 weeks.

In the case of `Oc1ccc(-c2ccc(Cl)cc2)cc1` [4′-OH-PCB3], the “significance of the increase in mutation frequency compared to control” value (LacI gene [1]) is reported as “neither PCB3 (p=0.429) nor 4′-OH-PCB3 (p=0.581) increased the mutation frequency significantly”, the “Mutants per 10^6 plaques (mutant frequency)” value (LacI gene [1]) is reported as 27.3 per 10^6 plaques and the “Mutation Frequency (MF) ± SE (corrected)” value (LacI gene [1]) is reported as 27.2 ± 6.6 per 10^6 pfu. The “Number of Mutations (corrected)” value (LacI gene [1]) was 19, the “Deletions, % of total” value (LacI gene [2]) was 12% and the “Insertions, % of total” value (LacI gene [2]) was 24%. The “Transitions, % of total” value (LacI gene [2]) was 35%, the “Transversions, % of total” value (LacI gene [2]) was 29% and the “Deletions, distinct mutations” value (LacI gene [2]) was 2. The “Insertions, distinct mutations” value (LacI gene [2]) was 4, the “Transitions, distinct mutations” value (LacI gene [2]) was 6 and the “Transversions, distinct mutations” value (LacI gene [2]) was 5. For the same compound, the “frameshift mutations (deletions and insertions), % of all mutations” value (LacI gene [2]) was 36%, the “Weight Gain (average ± StDev)” value ([3]; Female, control 80.7 ± 7.42) was 85.3 ± 4.13 gram and the “Weight Gain (average ± StDev)” value ([3]; Male, control 159.7 ± 7.63) was 129.6 ± 17.50 gram. The “effect on weight gain compared to control” value ([3]; either gender) was “Neither PCB3 nor 4′-OH-PCB3 had a significant effect on weight gain in either gender”, the “impact on liver, lung and spleen weights” value (F344 BigBlue rats [4]; versus corn oil controls) was “no statistically significant impact” and the “Organ Pathology, LIVER” value (F344 BigBlue rats [5]; Female) was “rare acidophilic bodies, but 3 of 4 animals had patchy hepatocellular necrosis and chronic inflammation and 1: Rare acidophilic bodies with patchy hepatocellular necrosis and chronic inflammation. 2 + 3: Rare acidophilic bodies with patchy hepatocellular necrosis and chronic inflammation. 4: Scattered acidophilic bodies with dilated sinusoids”. The “Organ Pathology, LUNG” value (F344 BigBlue rats [5]; Female) was 1: Minimal acute inflammation 2: Almost normal with focal perivascular lymphocytes. 3: No abnormality. 4: Patchy bronchopneumonia with early ARDS. Perivascular lymphocytes increased, the “Organ Pathology, SPLEEN” value (F344 BigBlue rats [5]; Female) was 1 – 4: Reduced mantle and the “Organ Pathology, SPLEEN” value (F344 BigBlue rats [5]; Male) was 1: No abnormality 2 + 3: Reduced mantle with focally increased neutrophils. 4: Reduced mantle with focally increased neutrophils with red pulp congestion. The “number of unique genes significantly changed” value (liver mRNA) was 157, the “cul1 (cullin 1) expression change” value (liver mRNA; versus corn oil control, down) was 36.3 fold and the “ei24 (etoposide induced 2.4 mRNA) expression change” value (liver mRNA; versus corn oil control, down) was 28.1 fold. The cyp2b2 expression change (liver mRNA; versus corn oil control, down-regulated) was roughly 19 fold, the “aqp2 (aquaporin 2) expression change” value (liver mRNA; versus corn oil control, up) was 6.6 fold and the “bnip3l (BCL2/adenovirus E1B interacting protein 3-like) expression change” value (liver mRNA; versus corn oil control, up) was 5.8 fold. The “kdr (kinase insert domain protein receptor) expression change” value (liver mRNA; versus corn oil control, up) was 6.4 fold, the “sh3glb1 (SH3-domain GRB2-like endophilin B1) expression change” value (liver mRNA; versus corn oil control, up) was 6.3 fold and the “stat1 (signal transducer and activator of transcription 1) expression change” value (liver mRNA; versus corn oil control, up) was 10.6 fold. The “syvn1 (synovial apoptosis inhibitor 1) expression change” value (liver mRNA; versus corn oil control, up) was 26.7 fold, the Cyp2j4 expression change (liver mRNA; [9]) was 8.8 fold and the “sult1b1 (sulfotransforase 1b1) expression change” value (liver mRNA; [9]) was roughly 7 fold. For the same compound, the “Organ Pathology, LIVER” value (F344 BigBlue rats [6]) was “all four male 4′-OH-PCB3 livers showed dilated sinosoids and 1: dilated sinusoids, rare acidophil body. No obvious inflammation. 2, 3, and 4: dilated sinusoids,. Focal lymphocyte cluster with rare acidophil body. Minimal portal tract inflammation”, the “Organ Pathology, LUNG” value (F344 BigBlue rats [6]) was 1 + 2: No abnormality. 3 + 4: Minimal perivascular lymphocytes and the “frameshift mutations, % of mutations” value (LacI) was 22%. The “result in the modified Solt-Farber Initiation Protocol” value [8] was “positive”.
